Values after ≈ are worked out from the molar mass of the structure shown. Active and inactive are the calls of the source. The calls are words filed in the database; no cut-off is given here. Non-standard residues stand in square brackets, D forms with d. Residues, ends and D or L forms follow the SMILES beside them. *: point of attachment. NHCH2CH2OH = OCCN*; For = O=C*
Key:
[1] = Hemolytic activity in rat RBC assessed as hemoglobin release at 16 ug/mL after 1 hr by microplate reader analysis relative to control; format: ADME, cell-based, Erythrocyte; details: red blood cells (RBC), read-out: Activity
Outline: (§1)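 Rat RBCs (2% w/w) were exposed to compound for 1 h at 37 °C, 5% CO2, using twofold dilutions from 256 µg/mL. PBS served as the negative control and 1% w/v Triton X-100 as the 100% lysis control. After centrifugation (2000 rpm, 10 min), supernatant absorbance was read at 550 nm and expressed as % hemoglobin release relative to Triton. Assays were run in triplicate, averaged over blood from at least two rats.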

Staphylococcus aureus [2] = test: Antibacterial activity against Staphylococcus aureus NCTC 6571 assessed as growth inhibition after 24 hrs by MTT assay; format: functional; details: NCTC 6571, 24 h
Outline: (§2)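 Starter cultures grown 24 h at 37 °C, 5% CO2, aerobic, then diluted in fresh medium to OD600 0.004. Twofold serial dilutions from 64 µg/mL, 24 h incubation. MTT (1 mg/mL solution) added, then 2 h at 37 °C. MIC = lowest concentration with no visible growth. Two independent experiments, each in triplicate.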

Streptococcus pyogenes [3] = test: Antibacterial activity against Streptococcus pyogenes serotype M1T1 assessed as growth inhibition after 24 hrs by MTT assay; format: functional; details: serotype M1T1, 24 h
Outline: (§3)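 Starter cultures were grown 24 h at 37 °C, 5% CO2, aerobic, then diluted in fresh medium to OD600 0.004. Twofold serial dilutions started at 64 µg/mL. After 24 h of incubation, MTT (1 mg/mL solution) was added and plates were incubated 2 h more at 37 °C. MIC was taken as the lowest concentration with no growth. Two independent experiments were run, each in triplicate.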

Streptococcus pyogenes [4] = test: Antibacterial activity against Streptococcus pyogenes serotype T5 assessed as growth inhibition after 24 hrs by MTT assay; format: functional; details: serotype T5, 24 h; outline: as §3
[5] = Hemolytic activity in rat RBC assessed as hemoglobin release at 128 ug/mL after 1 hr by microplate reader analysis; format: ADME, cell-based; details: erythrocyte; outline: as §1
Streptococcus pyogenes [6] = test: Antibacterial activity against Streptococcus pyogenes JRS75 assessed as growth inhibition after 24 hrs by MTT assay; format: functional; details: JRS75, 24 h; outline: as §3
Staphylococcus aureus [7] = test: Antibacterial activity against methicillin-resistant Staphylococcus aureus assessed as growth inhibition after 24 hrs by MTT assay; format: functional; outline: as §2
Streptococcus pyogenes [8] = test: Antibacterial activity against Streptococcus pyogenes serotype M24 assessed as growth inhibition after 24 hrs by MTT assay; format: functional; details: serotype M24, 24 h; outline: as §3
[9] = Antibacterial activity against Streptococcus pyogenes serotype M5 assessed as growth inhibition after 24 hrs by MTT assay; format: functional; outline: as §3
[10] = system: Staphylococcus epidermidis; test: Antibacterial activity against biofilm-negative Staphylococcus epidermidis ATCC 12228 assessed as growth inhibition after 24 hrs by MTT assay; format: functional; details: ATCC 12228, 24 h; outline: as §3
Streptococcus pyogenes [11] = test: Antibacterial activity against Streptococcus pyogenes MGAS9429 assessed as growth inhibition after 24 hrs by MTT assay; format: functional; details: MGAS9429, 24 h; outline: as §3
Staphylococcus aureus [12] = test: Antibacterial activity against Staphylococcus aureus Cowan ATCC 12598 assessed as growth inhibition after 24 hrs by MTT assay; format: functional; details: Cowan ATCC 12598, 24 h; outline: as §2
[13] = Hemolytic activity in rat RBC assessed as hemoglobin release at 256 ug/mL after 1 hr by microplate reader analysis relative to control; format: ADME, cell-based, Erythrocyte; details: red blood cells (RBC), read-out: Activity; outline: as §1
[14] = Antibacterial activity against Streptococcus pyogenes serotype M2 assessed as growth inhibition after 24 hrs by MTT assay; format: functional; outline: as §3
Streptococcus pyogenes [15] = test: Antibacterial activity against glossy colony producing Streptococcus pyogenes assessed as growth inhibition after 24 hrs by MTT assay; format: functional; outline: as §3
[16] = Antibacterial activity against Streptococcus pyogenes serotype M3 assessed as growth inhibition after 24 hrs by MTT assay; format: functional; outline: as §3
[17] = Antibacterial activity against biofilm-positive Staphylococcus epidermidis RP62A ATCC 35984 assessed as growth inhibition after 24 hrs by MTT assay; format: functional; details: ATCC 35984, 24 h; outline: as §3
Streptococcus pyogenes [18] = test: Ratio of gramicidin D MIC to compound MIC for glossy colony producing Streptococcus pyogenes; format: functional
Staphylococcus aureus [19] = test: Ratio of gramicidin D MIC to compound MIC for Staphylococcus aureus Cowan ATCC 12598; format: functional
[20] = system: Staphylococcus epidermidis; test: Antibacterial activity against Staphylococcus epidermidis ATCC 12228 assessed as cell surface wrinkling at 1 ug/mL after 1 hr by scanning electron microscopic analysis; format: functional, organism-based
Outline: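 S. epidermidis ATCC12228 grown 4 h at 37 °C, aerobic, to OD600 0.2. Cells washed in PBS pH 7.4 and resuspended to OD600 1.0. Treated with 1 µg/mL for 1 h at 37 °C, then diluted twofold. Washed, fixed overnight at 4 °C in 2.5% glutaraldehyde/PBS, dehydrated through graded ethanol, vacuum-dried, Pd-Au coated and imaged by SEM. Compared against untreated cells.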

Streptococcus pyogenes [21] = test: Ratio of gramicidin D MIC to compound MIC for Streptococcus pyogenes MGAS9429; format: functional
[22] = system: Staphylococcus epidermidis; test: Ratio of gramicidin D MIC to compound MIC for biofilm-negative Staphylococcus epidermidis ATCC 12228; format: functional
Staphylococcus aureus [23] = test: Ratio of gramicidin D MIC to compound MIC for Staphylococcus aureus NCTC 6571; format: functional
[24] = Ratio of gramicidin D activity to compound activity for hemolysis of rat RBC up to 256 ug/mL after 1 hrs; format: ADME, cell-based; details: erythrocyte
[25] = Hemolytic activity in rat RBC assessed as hemoglobin release at 32 ug/mL after 1 hr by microplate reader analysis relative to control; format: ADME, cell-based, Erythrocyte; details: red blood cells (RBC), read-out: Activity; outline: as §1
[26] = Hemolytic activity in rat RBC assessed as hemoglobin release at 64 ug/mL after 1 hr by microplate reader analysis; format: ADME, cell-based; details: erythrocyte
Outline: (§4)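 Rat RBCs (2% w/w) incubated 1 h at 37 °C, 5% CO2 with twofold dilutions starting at 256 µg/mL. PBS served as negative control and 1% w/v Triton X100 as the 100% lysis control. After centrifugation (2000 rpm, 10 min), supernatant absorbance read at 550 nm. Hemoglobin release expressed as % of Triton. Triplicates, with blood from at least two rats.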

[27] = Hemolytic activity in rat RBC assessed as hemoglobin release at 2 ug/mL after 1 hr by microplate reader analysis relative to control; format: ADME, cell-based, Erythrocyte; details: red blood cells (RBC), read-out: Activity; outline: as §4

SMILES	hemolysis at 1 h, 16 ug/mL [1]	MIC (Staphylococcus aureus [2])	MIC (Streptococcus pyogenes [3])	MIC (Streptococcus pyogenes [4])	Activity [5]	MIC (Streptococcus pyogenes [6])	MIC (Staphylococcus aureus [7])	MIC (Streptococcus pyogenes [8])	MIC [9]	MIC [10]	MIC (Streptococcus pyogenes [11])	MIC (Staphylococcus aureus [12])	hemolysis at 1 h, 256 ug/mL [13]	MIC [14]	MIC (Streptococcus pyogenes [15])	MIC [16]	MIC [17]	Activity [20]	hemolysis at 1 h, 32 ug/mL [25]	Activity [26]	other results
CCCCCCSC[C@H]1O[C@H](O[C@H]2[C@H](O[C@@H]3O[C@H](CSCCCCCC)[C@@H](O[C@H]4O[C@@H](CN)[C@@H](O)[C@H](O)[C@H]4N)[C@H]3O)[C@@H](O)[C@H](N)C[C@@H]2N)[C@H](N)[C@@H](O)[C@@H]1O	0%	32 µg/mL (≈ 39.2 µM)	16 µg/mL (≈ 19.6 µM)	4 µg/mL (≈ 4.9 µM)	Toxic	8 µg/mL (≈ 9.8 µM)	> 64 µg/mL	8 µg/mL (≈ 9.8 µM)	8 µg/mL (≈ 9.8 µM)	8 µg/mL (≈ 9.8 µM)	8 µg/mL (≈ 9.8 µM)	64 µg/mL (≈ 78.4 µM)	3.4%	8 µg/mL (≈ 9.8 µM)	8 µg/mL (≈ 9.8 µM)	4 µg/mL (≈ 4.9 µM)	16 µg/mL (≈ 19.6 µM)				
CCCCCCCCSC[C@H]1O[C@H](O[C@H]2[C@H](O[C@@H]3O[C@H](CSCCCCCCCC)[C@@H](O[C@H]4O[C@@H](CN)[C@@H](O)[C@H](O)[C@H]4N)[C@H]3O)[C@@H](O)[C@H](N)C[C@@H]2N)[C@H](N)[C@@H](O)[C@@H]1O	0.8%	4 µg/mL (≈ 4.59 µM)	2 µg/mL (≈ 2.29 µM)	2 µg/mL (≈ 2.29 µM)	Toxic	2 µg/mL (≈ 2.29 µM)	8 µg/mL (≈ 9.17 µM)	2 µg/mL (≈ 2.29 µM)	2 µg/mL (≈ 2.29 µM)	2 µg/mL (≈ 2.29 µM)	4 µg/mL (≈ 4.59 µM)	4 µg/mL (≈ 4.59 µM)	62.5%	2 µg/mL (≈ 2.29 µM)	2 µg/mL (≈ 2.29 µM)	2 µg/mL (≈ 2.29 µM)	2 µg/mL (≈ 2.29 µM)	Active			Ratio (Streptococcus pyogenes [18]): 8; Ratio (Staphylococcus aureus [19]): > 16; Ratio (Streptococcus pyogenes [21]): > 16; Ratio [22]: 4; Ratio (Staphylococcus aureus [23]): 16
NC[C@@H]1O[C@H](O[C@H]2[C@@H](O)[C@H](O[C@@H]3[C@@H](O)[C@H](N)C[C@H](N)[C@H]3O[C@H]3O[C@H](CO)[C@@H](O)[C@H](O)[C@H]3N)O[C@@H]2CO)[C@H](N)[C@@H](O)[C@@H]1O [PAROMOMYCIN]		> 64 µg/mL	64 µg/mL (≈ 104 µM)	16 µg/mL (≈ 26 µM)		64 µg/mL (≈ 104 µM)	> 64 µg/mL	64 µg/mL (≈ 104 µM)	32 µg/mL (≈ 52 µM)	2 µg/mL (≈ 3.25 µM)	> 64 µg/mL	16 µg/mL (≈ 26 µM)		64 µg/mL (≈ 104 µM)	64 µg/mL (≈ 104 µM)	32 µg/mL (≈ 52 µM)	> 64 µg/mL	Active			
CCCCCCCSC[C@H]1O[C@H](O[C@H]2[C@H](O[C@@H]3O[C@H](CSCCCCCCC)[C@@H](O[C@H]4O[C@@H](CN)[C@@H](O)[C@H](O)[C@H]4N)[C@H]3O)[C@@H](O)[C@H](N)C[C@@H]2N)[C@H](N)[C@@H](O)[C@@H]1O	0%	8 µg/mL (≈ 9.48 µM)	4 µg/mL (≈ 4.74 µM)	4 µg/mL (≈ 4.74 µM)	Toxic	4 µg/mL (≈ 4.74 µM)	16 µg/mL (≈ 19 µM)	4 µg/mL (≈ 4.74 µM)	4 µg/mL (≈ 4.74 µM)	4 µg/mL (≈ 4.74 µM)	4 µg/mL (≈ 4.74 µM)	16 µg/mL (≈ 19 µM)	30.4%	2 µg/mL (≈ 2.37 µM)	4 µg/mL (≈ 4.74 µM)	2 µg/mL (≈ 2.37 µM)	4 µg/mL (≈ 4.74 µM)		3.6%	Toxic	Ratio [24]: 2
CC(C)C[C@@H](NC(=O)[C@H](C)NC(=O)CNC(=O)[C@@H](NC=O)C(C)C)C(=O)N[C@@H](C)C(=O)N[C@@H](C(=O)N[C@H](C(=O)N[C@@H](C(=O)N[C@@H](Cc1c[nH]c2ccccc12)C(=O)N[C@H](CC(C)C)C(=O)N[C@@H](Cc1c[nH]c2ccccc12)C(=O)N[C@H](CC(C)C)C(=O)N[C@@H](Cc1c[nH]c2ccccc12)C(=O)N[C@H](CC(C)C)C(=O)N[C@@H](Cc1c[nH]c2ccccc12)C(=O)NCCO)C(C)C)C(C)C)C(C)C [GRAMICIDIN D] (For-VGA[dL]A[dV]V[dV]W[dL]W[dL]W[dL]W-NHCH2CH2OH)		32 µg/mL (≈ 17 µM)	< 0.5 µg/mL	2 µg/mL (≈ 1.06 µM)		< 0.5 µg/mL	64 µg/mL (≈ 34 µM)	< 0.5 µg/mL	< 0.5 µg/mL	8 µg/mL (≈ 4.25 µM)	> 64 µg/mL	> 64 µg/mL	< 60%	< 0.5 µg/mL	16 µg/mL (≈ 8.5 µM)	< 0.5 µg/mL	2 µg/mL (≈ 1.06 µM)			Toxic	hemolysis at 1 h, 2 ug/mL [27]: 2.4%
CCCCCCCCCCCCCCCCSC[C@H]1O[C@H](O[C@H]2[C@H](O[C@@H]3O[C@H](CO)[C@@H](O[C@H]4O[C@@H](CN)[C@@H](O)[C@H](O)[C@H]4N)[C@H]3O)[C@@H](O)[C@H](N)C[C@@H]2N)[C@H](N)[C@@H](O)[C@@H]1O	33.8%	64 µg/mL (≈ 74.8 µM)	> 64 µg/mL	8 µg/mL (≈ 9.34 µM)		8 µg/mL (≈ 9.34 µM)	64 µg/mL (≈ 74.8 µM)	32 µg/mL (≈ 37.4 µM)	64 µg/mL (≈ 74.8 µM)	32 µg/mL (≈ 37.4 µM)	32 µg/mL (≈ 37.4 µM)	64 µg/mL (≈ 74.8 µM)		16 µg/mL (≈ 18.7 µM)	32 µg/mL (≈ 37.4 µM)	32 µg/mL (≈ 37.4 µM)	64 µg/mL (≈ 74.8 µM)		100%		

Source: ChEMBL document CHEMBL2390839, “Di-alkylated paromomycin derivatives: targeting the membranes of gram positive pathogens that cause skin infections” (Bioorg Med Chem, 2013)
